The nature of data set [1]: The aqueous solubility in phosphate buffer. The class given is physicochemical. The note with it: read-out: S. In short, it runs like this: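 Excess solid added to phosphate buffer (50 mM, μ = 0.15, pH 7.4) at room temperature and vortexed 30 min. pH checked and adjusted during solubilization. Suspension centrifuged and filtered (0.45 membrane). Filtrate quantified by HPLC.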

The nature of data set [2]: The apparent partition coefficient at pH 2.0. The class given is physicochemical. The note with it: octanol/water. Put shortly:
(§1)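 1-Octanol/phosphate buffer (50 mM, μ = 0.15) at pH 2.0 or 7.4. Prodrug (0.8–1.5 mg) in 1.0 mL buffer shaken with 5.0 mL octanol, 1 h at pH 7.4 or 5 min at pH 2.0. Phases separated by centrifugation. Aqueous concentration measured by HPLC before and after shaking. Triplicate, mean reported.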

A short description of data set [3]: The apparent partition coefficient at pH 7.4. Type of data set: physicochemical. The note with it: octanol/water. In short, it runs like this: as §1
Data set [4] in a line: (§2) Rate data for enzymatic hydrolysis in 80% human serum at pH 7.4; Completely hydrolyzed during 1 min. The class given is ADME. The note with it: pH 7.4, 1 min.
For a further data set, the species on record is Homo sapiens. Described as §2. Type of data set: ADME, organism-based. The note with it: pH 7.4, 1 min.
Data set [5] is described as follows: Rate data in phosphate buffer at pH 7.4. The class given is ADME. Put shortly: (§3)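 Chemical hydrolysis at 37 °C in phosphate buffer (50 mM, μ = 0.15) at pH 2.0 or 7.4. Prodrug (12 mg) dissolved in preheated buffer. Samples withdrawn at intervals and assayed by HPLC. Pseudo-first-order rate constants calculated from the buffer hydrolysis data.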
Data set [6] is described as follows: Rate data in phosphate buffer at pH 2.0. Type of data set: ADME. Put shortly: as §3
Data set [7] in a line: (§4) Rate data for enzymatic hydrolysis in 80% human serum at pH 7.4. The class given is ADME.
Data set [8] is described as follows: as §4. The class given is ADME, organism-based.

Data on 4 compounds can be found in ChEMBL document CHEMBL1132712, “Bisphosphonate prodrugs: synthesis and in vitro evaluation of novel clodronic acid dianhydrides as bioreversible prodrugs of clodronate” (J Med Chem, 1999).

SMILES strings stand for the structures.

The term logD denotes lipophilicity at a set pH, counting ionised and neutral species. For orientation: half-life means the time in which the quantity being followed falls by half. High values mean slow decline, low ones rapid decline.

Take `CCCC(=O)OP(=O)([O-])C(Cl)(Cl)P(=O)([O-])OC(=O)CCC.[Na+].[Na+]`: the solubility in data set [1] was found to be 172 mg/mL. The log distribution coefficient (logD) in data set [2] is -1.9; in data set [3], -2.3. Further, the K obs result in [4] is “Completely hydrolyzed during 1 min”; in data set [5], 0.00037 min⁻¹; in data set [6], 0.014 min⁻¹. Also, the T1/2 result in the data set listed under Homo sapiens is “Completely hydrolyzed during 1 min”. The figures for the half-life in data set [5] and in [6] were 31.3 h and 0.817 h, respectively.

In the case of `CC(C)(C)C(=O)OP(=O)([O-])C(Cl)(Cl)P(=O)([O-])OC(=O)C(C)(C)C.[Na+].[Na+]`, in [1], the solubility was found to be 23.5 mg/mL. For the same compound, the K obs amounted to 0.0035 min⁻¹ in [7], 0.000015 min⁻¹ in [5] and 0.0013 min⁻¹ in data set [6]. The values for the log distribution coefficient (logD) in [2] and in data set [3] were -2 and -2.3, respectively. The half-life was 790 h in data set [5], 8.6 h in data set [6] and 3.3 h in data set [8].

On to `CC(=O)OP(=O)([O-])C(Cl)(Cl)P(=O)([O-])OC(C)=O.[Na+].[Na+]`, for which, in data set [1], the solubility came out at 190 mg/mL. The pH-dependent lipophilicity (logD) in data set [2] is -1.4; in data set [3], -2.2. In addition, the K obs result in data set [4] is “Completely hydrolyzed during 1 min”; in data set [5], 0.00076 min⁻¹; in data set [6], 0.016 min⁻¹. In addition, the T1/2 entry in the data set listed under Homo sapiens is recorded as “Completely hydrolyzed during 1 min”. The half-life in data set [5] is 15.2 h; in data set [6] it was 0.75 h.

In the case of `O=C(OP(=O)([O-])C(Cl)(Cl)P(=O)([O-])OC(=O)c1ccccc1)c1ccccc1.[Na+].[Na+]`, in data set [1], the solubility is 6 mg/mL. In addition, the logD in data set [2] was -1.5; in data set [3], -2.3. Moreover, the K obs result was “Completely hydrolyzed during 1 min” in data set [4], 0.000049 min⁻¹ in data set [5] and 0.00004 min⁻¹ in [6]. Further, the T1/2 result in the data set listed under Homo sapiens was “Completely hydrolyzed during 1 min”. In addition, the half-life in [5] was 235 h; in data set [6], 286 h.
